M1 agonist: M1 muscarinic receptor agonists, primary screen, CHO-M1 cells, Fluo-4 calcium, agonist mode; Muscarinic acetylcholine receptor M1; B-score at 10 µM; Fluo-4 calcium fluorescence; stronger effect = higher value; 3% of 64,000 active; AID 626, 2007;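 active = fluorescence rise, raw or as B-score row- and column-corrected plate score, outside the 99.7% band of its plate's samples, either direction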
M1 antagonist: antagonists of rat M1 muscarinic receptor; CHO-M1 cells, Fluo-4 calcium, ACh EC80 antagonist mode; stronger effect = lower value; B-score at 10 µM; 3.4% of 64,000 active; AID 628, 2007;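 active = calcium fluorescence response, raw or row-and-column corrected B-score, differing from the plate sample mean either way at a set confidence level, mostly lower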
D1 allo mod: D1 CRE-luciferase signal change, two-sided – cell-based, HEK293 D1, dopamine EC30, D1 allosteric modulator project, primary screen; D(1A) dopamine receptor (Homo sapiens), P21728; dopamine EC30 potentiation; actives deviate in either direction; B-score at 10 µM; 5.9% of 58,000 active;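 active = luminescence count or its row- and column-corrected plate score outside the 99.7% band of the plate's sample wells, on either side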
S1P1 ag-PAM: S1P1 agonists and agonism potentiators, primary screen, cell-based, primary and confirmation screens, CRE-bla reporter; S1P1 CRE-bla cells, forskolin, beta-lactamase FRET, potentiator mode; S1P1 agonist co-added at EC20, 2 nM; 100% = saturating reference agonist, 0% = basal; activation, % at 9.5 µM; 0.57% of 56,000 active;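 active = activation above a cutoff set at the mean activation of all tested compounds plus 3 SD, cut at about 54% in these data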;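 note: forskolin at 4 µM as EC80 and the EC20 agonist is SEW2871; 100% = SEW2871 at its EC100 plus forskolin at EC80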
S1P3 agonist: human S1P3 receptor agonists, primary screen, cell-based, primary and confirmation, NFAT-BLA reporter; Sphingosine 1-phosphate receptor 3 (Homo sapiens), Q99500; S1P3 NFAT-BLA reporter cells, agonism, FRET ratio; relative to 1 µM S1P, basal subtracted; activation, % at 4.5 µM; 0.1% of 60,000 active; AID 373, 2006;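 active = activation above the screen-wide mean plus 3 SD, cut at about 4.5% in these data, passing the limit was not always enough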
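Assay system: stable CHO line with human S1P3, Gα16, NFAT-BLA reporter; Detection: FRET β-lactamase substrate fluorescence, excitation 405 nm, 460/535 nm emission ratio, background-subtracted; Read-out: percent activation versus median 1 µM S1P response, basal-subtracted, per plate; Incubation: cells plated overnight, compound 4 h 37 °C, substrate 2 h RT.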
TNAP act mid DEA: human TNAP enzyme activators, primary screen, biochemical, luminescent, intermediate phosphate acceptor level; Alkaline phosphatase, tissue-nonspecific isozyme (Homo sapiens), P05186; purified TNAP, CDP-star luminescence, 100 mM DEA, 30 min; stronger effect = higher value; scale: 0 levamisole-inhibited, 1 vehicle-only enzyme; activation factor at 20 µM; 64,000 tested, under 10 active;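 active = activation factor of at least 2 at 20 µM, relative to controls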
Target sequence (P05186 whole entry, looked up): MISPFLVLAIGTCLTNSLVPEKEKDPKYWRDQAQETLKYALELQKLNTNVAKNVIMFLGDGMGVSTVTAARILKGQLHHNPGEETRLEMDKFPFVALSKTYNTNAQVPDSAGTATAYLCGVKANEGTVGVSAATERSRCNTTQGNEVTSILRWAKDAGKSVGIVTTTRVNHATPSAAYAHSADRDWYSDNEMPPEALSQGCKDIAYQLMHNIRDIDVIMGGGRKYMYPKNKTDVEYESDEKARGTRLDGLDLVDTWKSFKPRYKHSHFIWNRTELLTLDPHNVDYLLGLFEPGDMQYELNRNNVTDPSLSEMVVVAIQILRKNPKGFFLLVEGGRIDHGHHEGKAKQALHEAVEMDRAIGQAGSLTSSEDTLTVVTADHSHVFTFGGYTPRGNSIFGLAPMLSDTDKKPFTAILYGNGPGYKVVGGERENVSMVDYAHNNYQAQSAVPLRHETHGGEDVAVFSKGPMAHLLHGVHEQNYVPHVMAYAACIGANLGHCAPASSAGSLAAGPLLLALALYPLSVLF
M1 agonist conf: rat M1 muscarinic receptor agonists, confirmation, CHO-M1 cells, Fluo-4 calcium, duplicate retest. shares compounds with M1 agonist. Fluo-4 calcium fluorescence, agonist mode; actives lie on both sides. fluorescence change (max-min) at 10 µM. 19% of 1,700 active. AID 1488, 2009;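 active = fluorescence change differs from the solvent-only DMSO control mean at a set confidence level in both duplicate runs; inconclusive = differs from solvent-only control mean in just one of two runs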;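 note: an EC20 dose of acetylcholine follows compound addition during the same imaging run; raw fluorescence intensity difference in instrument units with no normalization to controls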
M4 ag counter: agonist activity at rat M4 receptor, confirmation, counter-screen for M1 allosteric modulator project, cell-based, agonist mode; shares compounds with M1 agonist; AID 1741, 2009; fluorescence change (max-min) at 10 µM; CHO M4/Gqi5 cells, Fluo-4 calcium fluorescence; actives lie on both sides; 9% of 1,700 active;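 active = fluorescence change differing from the plate's solvent-only control wells at 99.7% confidence in both duplicates, whether higher or lower; inconclusive = differs from solvent controls in only one of two duplicates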
* marks the source's active call; other numbers are inactive results; ? = inconclusive; . = not tested or not shown. This is a sample that favours compounds with a hit; in the whole collection about 11% have one here.

SMILES	M1 agonist	M1 antagonist	D1 allo mod	S1P1 ag-PAM	S1P3 agonist	TNAP act mid DEA	M1 agonist conf	M4 ag counter
COc1ccc(C2CC(C(F)(F)F)n3ncc(C(=O)Nc4cccc(O)c4)c3N2)cc1OC (stereo not given)	0.011	-0.041	.	-42	0	0.9	.	.
O=C(COc1cccc(C(F)(F)F)c1)NCCCN1CCCC1=O	-0.77	0.079	0.047	-12	-1	1	.	.
Cn1c(SCC(=O)N2CCCCCC2)nc2c([nH]c3ccccc32)c1=O	0.28	-2.3	0.47	.	.	1	.	.
CC(C)OCCCNc1ncnc2c1[nH]c1ccccc12	3.2*	-4.3*	-3	61	-1	0.9	1.9	?
COc1ccc(S(=O)(=O)Nc2ccc(S(=O)(=O)N3CCCCC3)cc2)cc1	0.058	-0.72	-0.25	12	0	0.9	.	.
O=C(OCc1nnc(-c2ccccc2)o1)c1cc(S(=O)(=O)N2CCOCC2)c(Cl)cc1Cl	-1.1	1.5	1.3	-3	1	1	.	.
CCCCn1nc(NC(=O)c2cccs2)c2cc3cc(OC)ccc3nc21	6.4*	0.39	-1.2	-1	1	1	-24	-25
OCCNc1nc(N2CCN(Cc3ccccc3)CC2)nc2ccccc12	0.12	-0.45	-1.1	-16	0	1	.	.
CCCS(=O)(=O)N1CCN(CC2CC3C=CC2C3)CC1 (stereo not given)	3.1*	0.59	0.47	-8	7	1	-9.9	?
Cc1cccc(Nc2nc(N)nc(CN3CCN(c4ccccc4)CC3)n2)c1	-0.66	0.0038	-0.049	8	0	0.9	.	.
Cc1cc(-n2c(C)cc(C(=O)CSc3nnc4sc5ccccc5n34)c2C)no1	0.015	-0.53	0.81	-10	1	0.9	.	.
Cc1ccc(CNC(=O)C2CCCN(c3nc4ccccc4o3)C2)cc1 (stereo not given)	-0.72	0.32	0.65	-11	-2	1	.	.
CCc1nc(SCC(=O)N2CCC(C)CC2)c2c(=O)n(C)c(=O)n(C)c2n1	3.4*	-3.5*	0.032	-5	0	1	?	-24
CCN(CC)S(=O)(=O)c1ccc(C(=O)OCn2nnc3ccccc3c2=O)cc1	6.2*	0.22	-1	-18	-1	.	-18	?
CC(=O)C1=C(C)Nc2cc(C(F)(F)F)ccc2S1	-0.76	0.044	0.88	5	-2	0.9	.	.
COc1ccc(C2(C(F)(F)F)NC(=O)N(C)C(=O)N2C)cc1 (stereo not given)	-1.1	-0.45	-0.56	.	.	0.9	.	.
O=C(c1ccc(S(=O)(=O)N2CCCCC2)cc1)N1CCN(Cc2ccc3c(c2)OCO3)CC1	0.059	-0.61	0.035	-8	0	1	.	.
COc1ccccc1-n1c(SCC(N)=O)nnc1-c1ccccc1	-1.4	-0.02	-0.38	-1	0	0.9	.	.
N#Cc1sc2nc(-c3ccccc3)cc(-c3ccco3)c2c1N	15*	0.78	2.3	51	-2	0.9	24	-11
O=c1[nH]c2cc3c(cc2cc1CN(Cc1nnnn1CC1CCCO1)C1CCCCC1)OCO3 (stereo not given)	3.6*	-0.089	.	15	-1	0.9	93*	?
CCN1CCN(c2ncnc3c2cnn3-c2ccccc2)CC1	-0.89	-0.52	-0.82	-5	-1	1	.	.
O=C(CSc1nnc2sc3ccccc3n12)NCc1ccc2c(c1)OCO2	0.2	0.37	-0.0052	-9	-1	0.9	.	.
CC(C)Oc1cccc(-c2cc(C(=O)N3CCN(S(C)(=O)=O)CC3)c3ccccc3n2)c1	3.6*	0.09	0.69	2	-1	0.9	?	-50
CCCCCCc1c(O)c2ccccc2[nH]c1=O	13*	-0.66	0.11	1	-1	0.9	-10	-40
COc1ccc(CCNC(=O)COc2ccc(S(=O)(=O)N3CCOCC3)cc2)cc1	0.3	0.27	0.65	3	1	0.9	.	.
SMILES	M1 agonist	M1 antagonist	D1 allo mod	S1P1 ag-PAM	S1P3 agonist	TNAP act mid DEA	M1 agonist conf	M4 ag counter
CC(C)(CC(=O)N1CCN(c2ccc(Cl)cc2)CC1)CC1=NS(=O)(=O)c2ccccc2N1	11*	-3.2*	.	63*	-1	1	?	-46
CCOC(=O)c1oc2ccccc2c1NC(=O)c1cccc(OC)c1	0.36	-0.62	0.51	-62	0	0.8	.	.
CS(=O)(=O)N1CCC(C(=O)Nc2ccc(Oc3ccccc3)cc2)CC1	3.2*	-0.53	0.021	5	-2	0.9	?	-70
Cc1ccccc1OCCCCCn1ccnc1	-0.69	-0.044	-0.43	-10	-1	0.9	.	.
COC(=O)c1cc2c(=O)n3ccccc3nc2n(C)c1=N	-0.68	-0.55	1.3	-64	3	1	.	.
O=C(CSc1nc(C2CC2)nc2sc3c(c12)CCCC3)NCc1ccco1	-0.017	-0.51	-0.58	-4	-1	1	.	.
Clc1ccc(-n2ncc3c(NCC4CCCO4)ncnc32)cc1 (stereo not given)	3.4*	-0.31	-3.6*	-25	-2	0.9	?	-53
O=C1c2cccc3c(N4CCCCC4)ccc(c23)C(=O)N1c1ccccn1	78*	-1.5	-0.57	28	-1	0.9	775*	819*
CCOc1ccc(CC(=O)NCc2cn3c(C)csc3n2)cc1	3.4*	0.34	1.2	2	-1	0.9	?	?
O=c1oc2ccccc2n1Cc1ccccc1Cl	1.9	1	0.99	-6	0	0.9	.	.
Cc1ccc(C2N(c3ccc(Cl)c(Cl)c3)C(=O)C3CCCN32)o1 (stereo not given)	6.7*	-0.017	-1.4	-11	-1	0.9	?	-36
Cc1cc(C)n2nc(SCC(=O)N(C)Cc3ccccc3)nc2n1	2.1*	1	.	-44	0	0.8	-18	?
CCOC(=O)c1cccc(Nc2nc(C)cc(C)n2)c1	0.13	-1.3	0.69	-20	0	0.9	.	.

Screening data deposited in PubChem BioAssay by several laboratories.
